Format in all cases: functional, Erythrocyte
The nature of test [1]: Antiinflammatory activity assessed as prevention of hypotonicity-induced lysis of human RBC at 100 ug/ml. The method, boiled down:
(§1)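 Human blood spun at 1500 rpm; packed cells washed in isotonic NaCl (0.85%, pH 7.2) and resuspended 10% v/v. Mixture: compound, 1 ml phosphate buffer (0.15 M, pH 7.4), 2 ml hypotonic NaCl (0.36%), 0.5 ml cell suspension; control used distilled water instead of hypotonic saline. Incubated 37 °C, 30 min, centrifuged; supernatant hemoglobin read at 500 nm.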

Test [2] can be described thus: Antiinflammatory activity assessed as prevention of hypotonicity-induced lysis of human RBC at 10 ug/ml. The gist of the method: as §1
The nature of test [3]: Antiinflammatory activity assessed as prevention of hypotonicity-induced lysis of human RBC at 50 ug/ml. The gist of the method: as §1
The nature of test [4]: Antiinflammatory activity assessed as prevention of hypotonicity-induced lysis of human RBC at 200 ug/ml. The gist of the method: as §1

For `Cc1cc2c(cc1C)COc1ccccc1C(=O)N(c1ccccc1)CCNC(=O)COc1ccccc1OCC(=O)NCCN(c1ccccc1)C(=O)c1ccccc1OC2`, the Activity in test [1] worked out at 45.25%; in test [2] it was 38.84%; in test [3] it was 41.72%; in test [4], 47.97%.

In the case of `Cc1cc2c(cc1C)COc1ccccc1C(=O)Nc1ccccc1SCc1ccc(cc1)-c1cccc(c1)-c1ccc(cc1)CSc1ccccc1NC(=O)c1ccccc1OC2`, the Activity in test [1] is listed as 51.42%; in test [2], 48.27%; in test [3], 49.37%; in test [4], 54.14%.

For `Cc1cc2c(cc1C)COc1ccccc1C(=O)Nc1ccccc1SCCOc1ccc(cc1)NC(=O)c1ccccc1OC2`, the Activity in test [1] stood at 50.25%; in test [2], 44.28%; in test [3], 45.63%; in test [4], 51.27%.

In the case of `Cc1cc2c(cc1C)COc1ccccc1C(=O)Nc1ccccc1SCc1ccc(cc1)-c1ccc(cc1)CSc1ccccc1NC(=O)c1ccccc1OC2`, the Activity turned out to be 89.67% in test [1], 65.17% in test [2], 82.43% in test [3] and 91% in test [4].

Turning to `Cc1cc2c(cc1C)COc1ccccc1C(=O)Nc1ccccc1SCc1ccc(cc1)NC(=O)c1ccccc1OC2`, the Activity was 56.04% in test [1], 50.31% in test [2], 52.27% in test [3] and 60.86% in test [4].

With `O=C1CSc2ccccc2NC(=O)c2ccccc2OCc2ccccc2COc2ccccc2C(=O)Nc2ccccc2SCC(=O)Nc2ccccc2N1`, the Activity in test [1] was found to be 48.72%; in test [2], 40.53%; in test [3], 42.6%; in test [4], 49.65%.

For the compound `C[C@]12C=CC(=O)C=C1CC[C@@H]1[C@@H]2[C@@H](O)C[C@@]2(C)[C@H]1CC[C@]2(O)C(=O)CO` [PREDNISOLONE], the Activity was 86.37% in test [1] and 59.34% in test [3].

Values taken from ChEMBL document CHEMBL1145301, “Synthesis and study of anti-inflammatory activity of some novel cyclophane amides” (2006).
